The nature of data set [1]: Cytotoxicity against MDCK cells after 40 hrs incubation by CellTiter-Glo assay. It is filed as cell-based, Canis lupus familiaris. Conditions: dog. Put shortly:
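Uninfected MDCK cells were grown overnight in 96-well plates in 1% FBS medium. They were exposed to increasing compound concentrations for 40 h, and viability was read by CellTiter-Glo luminescence.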

In data set [2] the test system is Influenza A virus. The data set is described as follows: Antiviral activity against Influenza A virus A/WSN/33(H1N1) infected in MDCK cells assessed as s reduction in cytopathic effect after 40 hrs incubation by CellTiter-Glo assay relative to control. It is filed as functional, A/WSN/1933(H1N1). The method, boiled down: (§1)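 MDCK cells seeded in 96-well plates and grown overnight, then infected with A/WSN/33 (H1N1) at MOI 0.1. Cells were kept in DMEM with 1% FBS, test compound, 2 µg/mL TPCK-trypsin and 1% DMSO final. After 40 h, cell viability was read by CellTiter-Glo luminescence to measure CPE reduction.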
On the technique in general: Damage to the host cells serves as the signal in cytopathic effect assays.

Data set [3] relates to Influenza A virus. The data set is described as follows: Antiviral activity against Influenza A virus A/WSN/33(H1N1) infected in MDCK cells assessed as s reduction in cytopathic effect after 40 hrs incubation by CellTiter-Glo assay. Format: functional, organism-based. Conditions: A/WSN/1933(H1N1). Put shortly: as §1
The nature of data set [4]: Binding affinity to recombinant influenza A virus A hemagglutinin by SPR assay. The method, boiled down:
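SPR used HA immobilized to about 16,000 RU. Compounds were injected as analytes at various concentrations in PBS-P running buffer (10 mM phosphate, 2.7 mM KCl, 137 mM NaCl, 0.05% P20, pH 4.5). Flow was 30 µL/min, with 60 s contact and 60 s dissociation, giving KD.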
For orientation: Surface plasmon resonance follows binding to a sensor surface in real time, without labels.

For data set [5], the system named is Influenza A virus. Briefly: Antiviral activity against Influenza A virus A/WSN/33(H1N1)) infected in MDCK cells assessed as suppression of viral genome replication after 8 to 10 hrs post infection by time of addition assay. It is filed as functional, organism-based. Conditions: A/WSN/1933(H1N1), time 8-10 hrs. Put shortly:
(§2)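 Cells were seeded in 6-well plates at 5 × 10^5 per well 24 h before infection and kept at 37 °C, 5% CO2. They were infected with WSN at MOI 1. Compound was present during 0-10, 0-2, 2-5, 5-8 or 8-10 h post infection. Lysates were Western-blotted for viral NP, with GAPDH probed and DMSO as control.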

Data set [6] relates to Influenza A virus. Briefly: Antiviral activity against Influenza A virus A/WSN/33(H1N1)) infected in MDCK cells assessed as inhibition rate at 50 uM by co-treatment assay. Format: functional, A/WSN/1933(H1N1). Also on record: scale not given: the % may be the effect or the level left.
The test system of a further data set is Red blood cell. The data set is described as follows: Inhibition of hemagglutinin in Influenza A virus A/WSN/33(H1N1)) assessed as reduction in virus-induced agglutination of chicken red blood cells pretreated for 1 hr followed by further incubated for 1 hr. Conditions: Influenza A virus (A/WSN/1933(H1N1)). It is filed as cell-based. The method, boiled down:
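Haemagglutination inhibition: compound was 3-fold serially diluted in saline and mixed with an equal volume of WSN virus (2 HA units) in V-bottom wells. Freshly prepared chicken RBC (1% v/v in saline) were added and incubated at room temperature. cRBC aggregation was scored visually, with anti-HA antibody as comparator.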

The test system of data set [7] is Influenza A virus. The data set is described as follows: Antiviral activity against Influenza A virus A/WSN/33(H1N1)) infected in MDCK cells assessed as inhibition rate by pretreated virus at 50 uM. It is filed as functional, A/WSN/1933(H1N1). Also noted: scale not given: the % may be the effect or the level left.
The subject of data set [8] is Influenza A virus. Briefly: Antiviral activity against Influenza A virus A/WSN/33(H1N1)) infected in MDCK cells assessed as inhibition of virus infection at early stage after 2 hrs post infection by time of addition assay. Format: functional, organism-based. The following applies: A/WSN/1933(H1N1). Put shortly: as §2
In data set [9] the test system is Influenza A virus. Briefly: Antiviral activity against Influenza A virus A/WSN/33(H1N1)) infected in MDCK cells assessed as suppression of viral genome translation after 8 to 10 hrs post infection by time of addition assay. The following applies: A/WSN/1933(H1N1), time 8-10 hrs. It is filed as functional, organism-based. Put shortly: as §2
Data set [10] deals with Influenza A virus. The data set is described as follows: Antiviral activity against Influenza A virus A/WSN/33(H1N1)) infected in MDCK cells assessed as suppression of virion assembly and release after 8 to 10 hrs post infection by time of addition assay. The following applies: A/WSN/1933(H1N1), time 8-10 hrs. Format: functional, organism-based. The method, boiled down: as §2

SMILES strings stand for the structures. The source made the active and inactive calls. No cut-off for these calls is given here.

As a reminder, the CC50 is the concentration at which the toxic effect on the cells reaches its halfway point. In data set [1], `C=C(C)[C@@H]1CC[C@@]2(C(=O)NCc3cn(C[C@H](O)[C@H]4OC(=O)C(OC)=C4OC)nn3)[C@H]1[C@H]1CC[C@@H]3[C@@]4(C)CC[C@H](O)C(C)(C)[C@@H]4CC[C@@]3(C)[C@]1(C)C[C@H]2O` gave a CC50 at 40 h of 43.9 µM.
The term EC50 denotes the concentration needed to bring the measured effect to its halfway point. As to `CC1(C)CC[C@]2(C(=O)NC[C@H](O)[C@H]3OC(=O)C(OCc4ccccc4)=C3OCc3ccccc3)CC[C@]3(C)C(=CC[C@@H]4[C@@]5(C)CC[C@H](O)C(C)(C)[C@@H]5CC[C@]43C)[C@@H]2C1`, the “inhibition (INH)” value in the data set with Influenza A virus [2] turned out to be 81.9%. In the data set on Influenza A virus [3], the EC50 is 25.3 µM. Further, the 50% cytotoxic concentration (CC50) at 40 h in [1] is more than 200 µM.
As to `COC1=C(OC)[C@@H]([C@@H](O)Cn2cc(CNC(=O)[C@]34CC[C@@H](C)[C@H](C)[C@H]3C3=CC[C@@H]5[C@@]6(C)CC[C@H](O)C(C)(C)[C@@H]6CC[C@@]5(C)[C@]3(C)C[C@H]4O)nn2)OC1=O`, the CC50 at 40 h in data set [1] worked out at 52.5 µM.
In the case of `C[C@H]1[C@H](C)CC[C@]2(C(=O)NCc3cn(C[C@H](O)[C@H]4OC(=O)C(OCc5ccccc5)=C4OCc4ccccc4)nn3)CC[C@]3(C)C(=CC[C@@H]4[C@@]5(C)CC[C@H](O)C(C)(C)[C@@H]5CC[C@]43C)[C@H]12`, the “inhibition (INH)” value in the data set with Influenza A virus [2] is recorded as 90.8%. For the same molecule, the EC50 in the data set with Influenza A virus [3] worked out at 25.7 µM. Further, the CC50 at 40 h in data set [1] is more than 200 µM.
In the case of `C[C@H]1[C@H](C)CC[C@]2(C(=O)NCc3cn(C[C@H](O)[C@H]4OC(=O)C(O)=C4O)nn3)[C@H](O)C[C@]3(C)C(=CC[C@@H]4[C@@]5(C)CC[C@H](O)C(C)(C)[C@@H]5CC[C@]43C)[C@H]12`, in data set [1], the CC50 at 40 h was determined as 41.1 µM.
As to `CC1(C)CC[C@]2(C(=O)NCc3cn(C[C@H](O)[C@H]4OC(=O)C(OCc5ccccc5)=C4OCc4ccccc4)nn3)[C@H](O)C[C@]3(C)C(=CC[C@@H]4[C@@]5(C)CC[C@H](O)C(C)(C)[C@@H]5CC[C@]43C)[C@@H]2C1`, the “inhibition (INH)” value in the data set with Influenza A virus [2] came out at 87%. Also, the EC50 in the data set on Influenza A virus [3] came out at 56.6 µM. This molecule returned a CC50 at 40 h in [1] of more than 200 µM.
For `CC1(C)CC[C@]2(C(=O)NCc3cn(C[C@H](O)[C@H]4OC(=O)C(OCc5ccccc5)=C4OCc4ccccc4)nn3)CC[C@]3(C)C(=CC[C@@H]4[C@@]5(C)CC[C@H](O)C(C)(C)[C@@H]5CC[C@]43C)[C@@H]2C1`, in that order: 91.3%, 19.2 µM and more than 200 µM.
`CC1(C)CC[C@]2(C(=O)NC[C@H](O)[C@H]3OC(=O)C(O)=C3O)[C@H](O)C[C@]3(C)C(=CC[C@@H]4[C@@]5(C)CC[C@H](O)C(C)(C)[C@@H]5CC[C@]43C)[C@@H]2C1` registered a CC50 at 40 h in data set [1] of 29.7 µM.
For `C[C@H]1[C@H](C)CC[C@]2(C(=O)NC[C@H](O)[C@H]3OC(=O)C(OCc4ccccc4)=C3OCc3ccccc3)CC[C@]3(C)C(=CC[C@@H]4[C@@]5(C)CC[C@H](O)C(C)(C)[C@@H]5CC[C@]43C)[C@H]12`, the “inhibition (INH)” value in the data set with Influenza A virus [2] is recorded as 88.1%. Moreover, the EC50 in the data set with Influenza A virus [3] was 26.4 µM. Besides, in data set [1], the CC50 at 40 h was more than 200 µM.
On the same counts, the results for `CCOC(=O)C1=C[C@@H](OC(CC)CC)[C@H](NC(C)=O)[C@@H](N)C1.O=P(O)(O)O` [OSELTAMIVIR PHOSPHATE] are 86.5%, 12.5 µM and more than 200 µM.
`COC1=C(OC)[C@@H]([C@@H](O)Cn2cc(CNC(=O)[C@]34CCC(C)(C)C[C@H]3C3=CC[C@@H]5[C@@]6(C)CC[C@H](O)C(C)(C)[C@@H]6CC[C@@]5(C)[C@]3(C)C[C@H]4O)nn2)OC1=O` registered a CC50 at 40 h in data set [1] of 5.6 µM.
As a reminder, the Kd is the equilibrium constant for the complex coming apart. `C=C(C)[C@@H]1CC[C@]2(C(=O)NCc3cn(C[C@H](O)[C@H]4OC(=O)C(O)=C4O)nn3)CC[C@]3(C)[C@H](CC[C@@H]4[C@@]5(C)CC[C@H](O)C(C)(C)[C@@H]5CC[C@]43C)[C@@H]12`: the “inhibition (INH)” value with Influenza A virus [2] stood at 93.1%. Besides, the Kd in [4] is 8.04 µM. In addition, in the data set on Influenza A virus [3], the EC50 was determined as 41.3 µM. In [1], the CC50 at 40 h is more than 200 µM.
In the case of `CC(C)[C@@H]1CC[C@]2(C(=O)NC[C@H](O)[C@H]3OC(=O)C(O)=C3O)CC[C@]3(C)[C@H](CC[C@@H]4[C@@]5(C)CC[C@H](O)C(C)(C)[C@@H]5CC[C@]43C)[C@@H]12`, the “inhibition (INH)” value with Influenza A virus [2] was 84.4%. In addition, the EC50 in the data set with Influenza A virus [3] was found to be 35.6 µM. The CC50 at 40 h in data set [1] is more than 200 µM.
On the same counts, the results for `CC1(C)CC[C@]2(C(=O)NC[C@H](O)[C@H]3OC(=O)C(OCc4ccccc4)=C3OCc3ccccc3)[C@H](O)C[C@]3(C)C(=CC[C@@H]4[C@@]5(C)CC[C@H](O)C(C)(C)[C@@H]5CC[C@]43C)[C@@H]2C1` are 71.1%, 30.3 µM and more than 200 µM.
Take `CC1(C)CC[C@]2(C(=O)NC[C@H](O)[C@H]3OC(=O)C(O)=C3O)CC[C@]3(C)C(=CC[C@@H]4[C@@]5(C)CC[C@H](O)C(C)(C)[C@@H]5CC[C@]43C)[C@@H]2C1`: the cytotoxic concentration (CC50) at 40 h in data set [1] stood at 41.9 µM.
The same measure, in the same setting: the same measure for `CC1(C)CC[C@]2(C(=O)NCc3cn(C[C@H](O)[C@H]4OC(=O)C(O)=C4O)nn3)CC[C@]3(C)C(=CC[C@@H]4[C@@]5(C)CC[C@H](O)C(C)(C)[C@@H]5CC[C@]43C)[C@@H]2C1`: 46.8 µM.
With `C=C(C)[C@@H]1CC[C@]2(C(=O)NC[C@H](O)[C@H]3OC(=O)C(OCc4ccccc4)=C3OCc3ccccc3)CC[C@]3(C)[C@H](CC[C@@H]4[C@@]5(C)CC[C@H](O)C(C)(C)[C@@H]5CC[C@]43C)[C@@H]12`, the “inhibition (INH)” value in the data set on Influenza A virus [2] is reported as 89.6%. In the data set with Influenza A virus [3], the EC50 amounted to 23.7 µM. In data set [1], this molecule registered a CC50 at 40 h of more than 200 µM.
On to `C=C(C)[C@@H]1CC[C@]2(C(=O)NCc3cn(C[C@H](O)[C@H]4OC(=O)C(OCc5ccccc5)=C4OCc4ccccc4)nn3)CC[C@]3(C)[C@H](CC[C@@H]4[C@@]5(C)CC[C@H](O)C(C)(C)[C@@H]5CC[C@]43C)[C@@H]12`, for which the result in the data set on Influenza A virus [5], in the data set with Influenza A virus [8], in the data set on Influenza A virus [9] and in the data set with Influenza A virus [10] was Active. For the same molecule, the values for the Activity in the data set on Influenza A virus [6] and in the data set on Influenza A virus [7] were 75% and 87%, respectively. In addition, the inhibition entry with Red blood cell is “Dose-dependent effect”. In addition, in the data set with Influenza A virus [2], the “inhibition (INH)” value is recorded as 89.6%. The Kd in data set [4] came out at 3.76 µM. The EC50 with Influenza A virus [3] was 8.7 µM. Further, in data set [1], the CC50 at 40 h is more than 200 µM.
Molecule `CC1(C)CC[C@]2(C(=O)NCc3cn(C[C@H](O)[C@H]4OC(=O)C(O)=C4O)nn3)[C@H](O)C[C@]3(C)C(=CC[C@@H]4[C@@]5(C)CC[C@H](O)C(C)(C)[C@@H]5CC[C@]43C)[C@@H]2C1` yielded a CC50 at 40 h in data set [1] of 59.3 µM.
Same read-out and setting: the same measure for `COC1=C(OC)[C@@H]([C@@H](O)Cn2cc(CNC(=O)[C@]34CCC(C)(C)C[C@H]3C3=CC[C@@H]5[C@@]6(C)CC[C@H](O)C(C)(C)[C@@H]6CC[C@@]5(C)[C@]3(C)CC4)nn2)OC1=O`: 19.6 µM.

These data come from ChEMBL document CHEMBL4715704, “Design, synthesis and biological evaluation of novel L-ascorbic acid-conjugated pentacyclic triterpene derivatives as potential influenza virus entry inhibitors” (Eur J Med Chem, 2016).
